# Assay results reported in ChEMBL document CHEMBL1131139, “Synthesis and antibacterial activity of ketolides (6-O-methyl-3-oxoerythromycin derivatives): a new class of antibacterials highly potent against macrolide-resistant and -susceptible respiratory pathogens” (1998).
# Experiments:
# Format in all cases: functional
# Staphylococcus aureus [1] = test: In vitro inhibitory activity against Staphylococcus aureus (EryRi 011GO25i)
# In short: (§1)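 Two-fold agar dilution on Mueller-Hinton agar (pH 7.4). Inoculum from overnight plate cultures suspended in Mueller-Hinton broth, adjusted to 10^9 CFU/mL, diluted 1:200 and spotted by multipoint inoculator at about 10^4 CFU/spot. Plates incubated 37 °C for 20 h. MIC taken as lowest concentration with no visible growth.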
# Streptococcus pyogenes = test: In vitro inhibitory activity against Streptococcus pyogenes (02A1UC1); in short: as §1
# Streptococcus pneumoniae [2] = test: In vitro inhibitory activity against Streptococcus pneumoniae (EryRi 030SJ5i); in short: as §1
# Staphylococcus aureus [3] = test: In vitro inhibitory activity against Staphylococcus aureus (EryRc 011CB20); in short: as §1
# Haemophilus influenzae [4] = test: In vitro inhibitory activity against Haemophilus influenzae (351HT3); in short: as §1
# [5] = tested on: Staphylococcus epidermidis; test: In vitro inhibitory activity against Staphylococcus epidermidis (EryRi 012GO11i); in short: as §1
# Streptococcus pneumoniae [6] = test: In vitro inhibitory activity against Streptococcus pneumoniae (EryRc 030SJ1); in short: as §1
# Haemophilus influenzae [7] = test: In vitro inhibitory activity against Haemophilus influenzae (351CB12); in short: as §1
# Staphylococcus aureus [8] = test: In vitro inhibitory activity against Staphylococcus aureus (011UC4); in short: as §1
# Escherichia coli = test: In vitro inhibitory activity against Escherichia coli (250 UC5); in short: as §1
# Streptococcus pneumoniae [9] = test: In vitro inhibitory activity against Streptococcus pneumoniae (032UC1); in short: as §1
# Haemophilus [10] = test: In vitro inhibitory activity against Haemophilus AmpS (43)
# Streptococcus sp. [11] = test: In vitro inhibitory activity against Streptococci EryR (27)
# [12] = In vitro inhibitory activity against Pneumococci PenR (65)
# Mus musculus [13] = test: In Vivo evaluation for its effective dose against Streptococcus pneumoniae (030SJ1 EryRc)
# In short: (§2)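 Male Charles River CD1 mice, 20-22 g, 10 per dose group, infected intraperitoneally with 0.5 mL diluted overnight broth culture (physiological buffer or 5% hog mucine) at 10-100 times the minimal lethal dose. Compound suspended in carboxymethylcellulose, 0.5 mL given orally immediately and 4 h postinfection. Survival followed 8-10 days; ED50 (unitary dose protecting 50% from death) by Litchfield-Wilcoxon probit method.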
# [14] = In vitro inhibitory activity against Pneumococci EryRc (34)
# Streptococcus sp. [15] = test: In vitro inhibitory activity against Streptococci EryRi (98)
# Staphylococcus sp. [16] = test: In vitro inhibitory activity against Staphylococci Staphylococci EryRc (23)
# Enterococcus [17] = test: In vitro inhibitory activity against enterococci EryRi (19)
# Enterococcus [18] = test: In vitro inhibitory activity against enterococci EryRc (13)
# Mus musculus [19] = test: In Vivo evaluation for its effective dose against Staphylococcus aureus (011GO25 EryRi.; in short: as §2
# Mus musculus [20] = test: In Vivo evaluation for its effective dose against Streptococcus pneumoniae (030SJ6 EryRc); in short: as §2
# Mus musculus [21] = test: In Vivo evaluation for its effective dose against Streptococcus pneumoniae (030MV2 EryRc); in short: as §2
# Haemophilus [22] = test: In vitro inhibitory activity against Haemophilus AmpR (37)
# Staphylococcus sp. [23] = test: In vitro inhibitory activity against Staphylococci EryRi (65)
# Mus musculus [24] = test: In Vivo evaluation for its effective dose against Streptococcus pneumoniae (030RO1 EryRi); in short: as §2
# Mus musculus [25] = test: In Vivo evaluation for its effective dose against Streptococcus pneumoniae (030Cr29 EryRc); in short: as §2
structure (smiles),measurement,setting,value
CC[C@H]1OC(=O)[C@H](C)C(=O)[C@H](C)[C@@H](O[C@@H]2O[C@H](C)C[C@H](N(C)C)[C@H]2O)[C@](C)(OC)C[C@@H](C)/C(=N\OCCN2CCCC2)[C@H](C)[C@@H](O)[C@]1(C)O,MIC,Staphylococcus aureus [1],2.5 µg/mL
same,MIC,Streptococcus pyogenes,0.15 µg/mL
same,MIC,Streptococcus pneumoniae [2],40 µg/mL
same,MIC,Staphylococcus aureus [3],40 µg/mL
same,MIC,Haemophilus influenzae [4],40 µg/mL
same,MIC,[5],0.6 µg/mL
same,MIC,Streptococcus pneumoniae [6],20 µg/mL
same,MIC,Haemophilus influenzae [7],20 µg/mL
same,MIC,Staphylococcus aureus [8],0.6 µg/mL
same,MIC,Escherichia coli,40 µg/mL
same,MIC,Streptococcus pneumoniae [9],20 µg/mL
CC[C@H]1OC(=O)[C@H](C)C(=O)[C@H](C)[C@@H](O[C@@H]2O[C@H](C)C[C@H](N(C)C)[C@H]2O)[C@](C)(OC)C[C@@H](C)C(=O)[C@@H](C)[C@H]2NC(=O)O[C@@]21C,MIC,Staphylococcus aureus [1],40 µg/mL
same,MIC,Streptococcus pyogenes,2.5 µg/mL
same,MIC,Streptococcus pneumoniae [2],40 µg/mL
same,MIC,Staphylococcus aureus [3],40 µg/mL
same,MIC,Haemophilus influenzae [4],20 µg/mL
same,MIC,[5],40 µg/mL
same,MIC,Streptococcus pneumoniae [6],40 µg/mL
same,MIC,Haemophilus influenzae [7],20 µg/mL
same,MIC,Staphylococcus aureus [8],5 µg/mL
same,MIC,Escherichia coli,40 µg/mL
same,MIC,Streptococcus pneumoniae [9],0.3 µg/mL
CC[C@H]1OC(=O)[C@H](C)C(=O)[C@H](C)[C@@H](O[C@@H]2O[C@H](C)C[C@H](N(C)C)[C@H]2O)[C@](C)(OC)C[C@@H](C)/C(=N\O[C@@H]2CCCNC2)[C@H](C)[C@@H](O)[C@]1(C)O,MIC,Staphylococcus aureus [1],2.5 µg/mL
same,MIC,Streptococcus pyogenes,0.04 µg/mL
same,MIC,Streptococcus pneumoniae [2],0.3 µg/mL
same,MIC,Staphylococcus aureus [3],40 µg/mL
same,MIC,Haemophilus influenzae [4],2.5 µg/mL
same,MIC,[5],0.6 µg/mL
same,MIC,Streptococcus pneumoniae [6],0.3 µg/mL
same,MIC,Haemophilus influenzae [7],0.6 µg/mL
same,MIC,Staphylococcus aureus [8],0.15 µg/mL
same,MIC,Escherichia coli,40 µg/mL
same,MIC,Streptococcus pneumoniae [9],0.08 µg/mL
CO[C@@H]1[C@@H](OC2OC(C)C(OC3CC(C)(O)C(OC(=O)CC(C)C)C(C)O3)C(N(C)C)C2O)[C@@H](CC=O)C[C@@H](C)[C@@H](O)/C=C/C=C/C[C@@H](C)OC(=O)C[C@H]1OC(C)=O (stereo partly specified),MIC50,Haemophilus [10],5 µg/mL
same,MIC90,Haemophilus [10],20 µg/mL
same,MIC50,Streptococcus sp. [11],5 µg/mL
same,MIC90,Streptococcus sp. [11],40 µg/mL
same,MIC50,[12],0.3 µg/mL
same,MIC90,[12],40 µg/mL
same,ED50,Mus musculus [13],> 100 mg/kg
same,MIC50,[14],20 µg/mL
same,MIC90,[14],40 µg/mL
same,MIC50,Streptococcus sp. [15],5 µg/mL
same,MIC90,Streptococcus sp. [15],40 µg/mL
same,MIC50,Staphylococcus sp. [16],40 µg/mL
same,MIC90,Staphylococcus sp. [16],40 µg/mL
same,MIC50,Enterococcus [17],1.2 µg/mL
same,MIC90,Enterococcus [17],1.2 µg/mL
same,MIC50,Enterococcus [18],40 µg/mL
same,MIC90,Enterococcus [18],40 µg/mL
same,ED50,Mus musculus [19],> 100 mg/kg
same,ED50,Mus musculus [20],> 100 mg/kg
same,ED50,Mus musculus [21],> 100 mg/kg
same,MIC50,Haemophilus [22],5 µg/mL
same,MIC90,Haemophilus [22],20 µg/mL
same,MIC50,Staphylococcus sp. [23],1.2 µg/mL
same,MIC90,Staphylococcus sp. [23],2.5 µg/mL
same,ED50,Mus musculus [24],> 100 mg/kg
same,ED50,Mus musculus [25],> 100 mg/kg
CC[C@H]1OC(=O)[C@H](C)C(=O)[C@H](C)[C@@H](O[C@@H]2O[C@H](C)C[C@H](N(C)C)[C@H]2O)[C@](C)(OC)C[C@@H](C)C(=O)[C@H](C)[C@H]2N(CCN(C)Cc3ccccc3)C(=O)O[C@]12C,MIC,Staphylococcus aureus [1],0.6 µg/mL
same,MIC,Streptococcus pyogenes,0.04 µg/mL
same,MIC,Streptococcus pneumoniae [2],0.3 µg/mL
same,MIC,Staphylococcus aureus [3],40 µg/mL
same,MIC,Haemophilus influenzae [4],5 µg/mL
same,MIC,[5],0.15 µg/mL
same,MIC,Streptococcus pneumoniae [6],10 µg/mL
same,MIC,Haemophilus influenzae [7],2.5 µg/mL
same,MIC,Staphylococcus aureus [8],0.15 µg/mL
same,MIC,Escherichia coli,40 µg/mL
same,MIC,Streptococcus pneumoniae [9],0.02 µg/mL
CC[C@H]1OC(=O)[C@H](C)C(=O)[C@H](C)[C@@H](O[C@@H]2O[C@H](C)C[C@H](N(C)C)[C@H]2O)[C@](C)(OC)C[C@@H](C)/C(=N\OCCN(C)C)[C@H](C)[C@@H](O)[C@]1(C)O,MIC,Staphylococcus aureus [1],1.2 µg/mL
same,MIC,Streptococcus pyogenes,0.01 µg/mL
same,MIC,Streptococcus pneumoniae [2],0.15 µg/mL
same,MIC,Staphylococcus aureus [3],40 µg/mL
same,MIC,Haemophilus influenzae [4],20 µg/mL
same,MIC,[5],20 µg/mL
same,MIC,Streptococcus pneumoniae [6],2.5 µg/mL
same,MIC,Haemophilus influenzae [7],20 µg/mL
same,MIC,Staphylococcus aureus [8],0.08 µg/mL
same,MIC,Escherichia coli,40 µg/mL
same,MIC,Streptococcus pneumoniae [9],0.15 µg/mL
